Experimental findings from ChEMBL document CHEMBL1157912, “Impact of nature and length of linker incorporated in agonists on toll-like receptor 9-mediated immune responses” (J Med Chem, 2010) are described below.

Structures are written as SMILES.

For assay [1], the target named is T1, Toll-like receptor 9 (Homo sapiens) (UniProt Q9NR96).
T1 sequence (whole entry): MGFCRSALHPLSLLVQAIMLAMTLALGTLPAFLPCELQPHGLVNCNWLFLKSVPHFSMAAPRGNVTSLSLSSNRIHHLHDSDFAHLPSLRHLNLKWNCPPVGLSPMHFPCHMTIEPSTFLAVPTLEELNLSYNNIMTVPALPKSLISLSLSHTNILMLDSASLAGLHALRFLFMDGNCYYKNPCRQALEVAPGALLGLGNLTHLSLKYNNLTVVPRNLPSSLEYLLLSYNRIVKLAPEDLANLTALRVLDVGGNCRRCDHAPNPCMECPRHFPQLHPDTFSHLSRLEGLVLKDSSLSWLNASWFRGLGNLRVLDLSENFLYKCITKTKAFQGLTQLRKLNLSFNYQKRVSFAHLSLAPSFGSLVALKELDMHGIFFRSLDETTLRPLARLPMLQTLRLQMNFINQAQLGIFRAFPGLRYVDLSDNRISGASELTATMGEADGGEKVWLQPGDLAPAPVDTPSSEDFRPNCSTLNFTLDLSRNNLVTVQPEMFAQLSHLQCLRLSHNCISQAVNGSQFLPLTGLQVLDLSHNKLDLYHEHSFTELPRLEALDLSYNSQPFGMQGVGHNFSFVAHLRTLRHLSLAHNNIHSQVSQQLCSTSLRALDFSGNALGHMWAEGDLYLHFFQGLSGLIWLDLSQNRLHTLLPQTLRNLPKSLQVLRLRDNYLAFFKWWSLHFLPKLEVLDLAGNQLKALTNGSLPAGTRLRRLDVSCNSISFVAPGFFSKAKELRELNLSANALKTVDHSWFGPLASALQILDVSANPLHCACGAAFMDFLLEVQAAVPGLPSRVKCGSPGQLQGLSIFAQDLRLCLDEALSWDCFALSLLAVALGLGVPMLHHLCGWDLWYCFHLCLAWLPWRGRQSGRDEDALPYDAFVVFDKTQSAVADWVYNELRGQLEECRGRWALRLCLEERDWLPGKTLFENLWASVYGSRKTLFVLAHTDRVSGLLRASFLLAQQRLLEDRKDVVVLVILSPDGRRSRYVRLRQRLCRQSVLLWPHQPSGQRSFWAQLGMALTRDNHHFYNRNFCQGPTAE
The experiment in a line: Induction of TLR9-mediated immune stimulation in human PBMC assessed as RANTES production at 10 ug/ml after 24 hrs by luminex multiplex assay (RVb = 0.05 +/- 0.04 ng/ml).

Assay [2] concerns the target T1, Toll-like receptor 9 (Homo sapiens). The experiment in a line: Induction of TLR9-mediated immune stimulation in human PBMC assessed as MIP1alpha production at 2 ug/ml after 24 hrs by luminex multiplex assay (RVb = 0.01 ng/ml).
The target is the same in assay [3]. The experiment in a line: Induction of TLR9-mediated immune stimulation in human PBMC assessed as RANTES production at 2 ug/ml after 24 hrs by luminex multiplex assay (RVb = 0.05 +/- 0.04 ng/ml).
Assay [4] has the same target. The experiment in a line: Induction of TLR9-mediated immune stimulation in human PBMC assessed as IL12 production at 2 ug/ml after 24 hrs by luminex multiplex assay (RVb = 0.00 ng/ml).
Assay [5] shares this target. Description: Induction of TLR9-mediated immune stimulation in human PBMC assessed as IP10 production at 2 ug/ml after 24 hrs by luminex multiplex assay (RVb = 0.00 ng/ml).
Assay [6] has as its target T2, Toll-like receptor 9 (Mus musculus) (UniProt Q9EQU3).
T2 sequence (whole entry): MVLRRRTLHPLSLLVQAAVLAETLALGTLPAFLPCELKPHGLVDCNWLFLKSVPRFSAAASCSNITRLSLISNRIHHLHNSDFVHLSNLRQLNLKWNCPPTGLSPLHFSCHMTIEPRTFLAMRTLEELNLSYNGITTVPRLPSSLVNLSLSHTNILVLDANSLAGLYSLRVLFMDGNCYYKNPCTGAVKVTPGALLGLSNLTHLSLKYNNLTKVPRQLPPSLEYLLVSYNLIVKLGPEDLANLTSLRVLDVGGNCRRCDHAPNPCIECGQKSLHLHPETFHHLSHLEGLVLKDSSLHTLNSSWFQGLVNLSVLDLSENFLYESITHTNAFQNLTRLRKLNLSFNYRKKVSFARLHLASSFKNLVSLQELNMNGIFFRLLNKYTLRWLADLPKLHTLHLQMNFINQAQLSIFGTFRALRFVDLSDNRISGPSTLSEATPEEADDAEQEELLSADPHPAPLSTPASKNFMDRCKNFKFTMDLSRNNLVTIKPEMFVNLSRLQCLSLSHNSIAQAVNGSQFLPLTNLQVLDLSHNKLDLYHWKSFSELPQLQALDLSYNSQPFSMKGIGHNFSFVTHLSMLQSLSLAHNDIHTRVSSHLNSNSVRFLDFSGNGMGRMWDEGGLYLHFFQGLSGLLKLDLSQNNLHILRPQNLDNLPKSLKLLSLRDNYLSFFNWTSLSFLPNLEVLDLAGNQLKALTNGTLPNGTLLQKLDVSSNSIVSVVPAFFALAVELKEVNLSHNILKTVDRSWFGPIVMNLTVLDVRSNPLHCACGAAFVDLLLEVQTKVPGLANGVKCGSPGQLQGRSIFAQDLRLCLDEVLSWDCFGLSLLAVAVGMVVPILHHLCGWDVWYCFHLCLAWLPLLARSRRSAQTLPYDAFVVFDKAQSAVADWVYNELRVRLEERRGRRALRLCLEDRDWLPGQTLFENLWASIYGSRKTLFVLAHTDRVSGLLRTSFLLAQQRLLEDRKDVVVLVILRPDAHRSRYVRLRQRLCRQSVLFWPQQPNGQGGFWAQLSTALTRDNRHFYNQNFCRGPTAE
Description: Activation of mouse TLR9 expressed in HEK293 cells assessed as induction of NF-kappaB activity after 18 hrs by SEAP assay. Type of assay: cell-based. The gist of the method:
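HEK293 cells stably expressing mouse TLR9 were grown in DMEM with 10% heat-inactivated FBS. At 80% confluence they were transiently transfected with a SEAP reporter plasmid (100 ng/well, lipofectamine) for 6 h. Medium was then replaced and agonists were added for 18 h. Supernatant SEAP was read with QuantiBlue substrate at 620-645 nm. Results are expressed as fold NF-κB activity over PBS control.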

The target in assay [7] is T1, Toll-like receptor 9 (Homo sapiens). Description: Induction of TLR9-mediated immune stimulation in human PBMC assessed as MIP1beta production at 10 ug/ml after 24 hrs by luminex multiplex assay (RVb = 0.03 +/- 0.02 ng/ml).
For assay [8] the target is unchanged. Description: Induction of TLR9-mediated immune stimulation in human PBMC assessed as MIP1beta production at 2 ug/ml after 24 hrs by luminex multiplex assay (RVb = 0.03 +/- 0.02 ng/ml).
Assay [9] has the same target. The experiment in a line: Induction of TLR9-mediated immune stimulation in human PBMC assessed as IL1Ralpha production at 2 ug/ml after 24 hrs by luminex multiplex assay (RVb = 0.12 +/- 0.03 ng/ml).
The target is the same in assay [10]. Description: Induction of TLR9-mediated immune stimulation in human PBMC assessed as IL2R production at 10 ug/ml after 24 hrs by luminex multiplex assay (RVb = 0.02 +/- 0.01 ng/ml).

In the case of `Cc1cn([C@H]2C[C@H](OCCOCCOCCOCCOCCOCCOP(=O)(S)O[C@H]3C[C@H](n4cc(C)c(=O)[nH]c4=O)O[C@@H]3COP(=O)(S)O[C@H]3[C@@H](O)[C@H](n4ccc(N)nc4=O)O[C@@H]3COP(=O)(S)O[C@H]3C[C@H](n4cc(C)c(=O)[nH]c4=O)O[C@@H]3COP(=O)(S)O[C@H]3C[C@H](n4cc(C)c(=O)[nH]c4=O)O[C@@H]3COP(=O)(S)O[C@H]3C[C@H](n4ccc5c(=O)[nH]c(N)nc54)O[C@@H]3COP(=O)(S)O[C@H]3[C@@H](O)[C@H](n4ccc(N)nc4=O)O[C@@H]3COP(=O)(S)O[C@H]3C[C@H](n4cc(C)c(=O)[nH]c4=O)O[C@@H]3COP(=O)(S)O[C@H]3[C@@H](O)[C@H](n4cnc5c(=O)[nH]c(N)nc54)O[C@@H]3COP(=O)(S)O[C@H]3C[C@H](n4cc(C)c(=O)[nH]c4=O)O[C@@H]3COP(=O)(S)O[C@H]3[C@@H](O)[C@H](n4ccc(N)nc4=O)O[C@@H]3COP(=O)(S)O[C@H]3C[C@H](n4cc(C)c(=O)[nH]c4=O)O[C@@H]3CO)[C@@H](COP(=O)(S)O[C@H]3[C@@H](O)[C@H](n4ccc(N)nc4=O)O[C@@H]3COP(=O)(S)O[C@H]3C[C@H](n4cc(C)c(=O)[nH]c4=O)O[C@@H]3COP(=O)(S)O[C@H]3C[C@H](n4cc(C)c(=O)[nH]c4=O)O[C@@H]3COP(=O)(S)O[C@H]3C[C@H](n4ccc5c(=O)[nH]c(N)nc54)O[C@@H]3COP(=O)(S)O[C@H]3[C@@H](O)[C@H](n4ccc(N)nc4=O)O[C@@H]3COP(=O)(S)O[C@H]3C[C@H](n4cc(C)c(=O)[nH]c4=O)O[C@@H]3COP(=O)(S)O[C@H]3[C@@H](O)[C@H](n4cnc5c(=O)[nH]c(N)nc54)O[C@@H]3COP(=O)(S)O[C@H]3C[C@H](n4cc(C)c(=O)[nH]c4=O)O[C@@H]3COP(=O)(S)O[C@H]3[C@@H](O)[C@H](n4ccc(N)nc4=O)O[C@@H]3COP(=O)(S)O[C@H]3C[C@H](n4cc(C)c(=O)[nH]c4=O)O[C@@H]3CO)O2)c(=O)[nH]c1=O` (stereo not given in full), the Activity in assay [1] was 1.32 ng/mL; in assay [2], 0.05 ng/mL; in assay [3] it was 1.57 ng/mL; in assay [4], 0.12 ng/mL; in assay [5], 0.03 ng/mL; in assay [6], “Dose-dependent effect”. Moreover, the Activity in assay [7] is 0.9 ng/mL; in assay [8], 0.11 ng/mL; in [9], 10.7 ng/mL; in assay [10], 0.21 ng/mL.

With `Cc1cn([C@H]2C[C@H](O[C@@H]3C[C@@H](O)C[C@@H](OP(=O)(S)O[C@H]4C[C@H](n5cc(C)c(=O)[nH]c5=O)O[C@@H]4COP(=O)(S)O[C@H]4[C@@H](O)[C@H](n5ccc(N)nc5=O)O[C@@H]4COP(=O)(S)O[C@H]4C[C@H](n5cc(C)c(=O)[nH]c5=O)O[C@@H]4COP(=O)(S)O[C@H]4C[C@H](n5cc(C)c(=O)[nH]c5=O)O[C@@H]4COP(=O)(S)O[C@H]4C[C@H](n5ccc6c(=O)[nH]c(N)nc65)O[C@@H]4COP(=O)(S)O[C@H]4[C@@H](O)[C@H](n5ccc(N)nc5=O)O[C@@H]4COP(=O)(S)O[C@H]4C[C@H](n5cc(C)c(=O)[nH]c5=O)O[C@@H]4COP(=O)(S)O[C@H]4[C@@H](O)[C@H](n5cnc6c(=O)[nH]c(N)nc65)O[C@@H]4COP(=O)(S)O[C@H]4C[C@H](n5cc(C)c(=O)[nH]c5=O)O[C@@H]4COP(=O)(S)O[C@H]4[C@@H](O)[C@H](n5ccc(N)nc5=O)O[C@@H]4COP(=O)(S)O[C@H]4C[C@H](n5cc(C)c(=O)[nH]c5=O)O[C@@H]4CO)C3)[C@@H](COP(=O)(S)O[C@H]3[C@@H](O)[C@H](n4ccc(N)nc4=O)O[C@@H]3COP(=O)(S)O[C@H]3C[C@H](n4cc(C)c(=O)[nH]c4=O)O[C@@H]3COP(=O)(S)O[C@H]3C[C@H](n4cc(C)c(=O)[nH]c4=O)O[C@@H]3COP(=O)(S)O[C@H]3C[C@H](n4ccc5c(=O)[nH]c(N)nc54)O[C@@H]3COP(=O)(S)O[C@H]3[C@@H](O)[C@H](n4ccc(N)nc4=O)O[C@@H]3COP(=O)(S)O[C@H]3C[C@H](n4cc(C)c(=O)[nH]c4=O)O[C@@H]3COP(=O)(S)O[C@H]3[C@@H](O)[C@H](n4cnc5c(=O)[nH]c(N)nc54)O[C@@H]3COP(=O)(S)O[C@H]3C[C@H](n4cc(C)c(=O)[nH]c4=O)O[C@@H]3COP(=O)(S)O[C@H]3[C@@H](O)[C@H](n4ccc(N)nc4=O)O[C@@H]3COP(=O)(S)O[C@H]3C[C@H](n4cc(C)c(=O)[nH]c4=O)O[C@@H]3CO)O2)c(=O)[nH]c1=O` (stereo not given in full), the Activity is 2.26 ng/mL in assay [1]; 0.05 ng/mL in [2]; 0.5 ng/mL in assay [3]; 0.12 ng/mL in [4]; 0.01 ng/mL in assay [5]; “Dose-dependent effect” in [6]. Further, the Activity in [7] turned out to be 2.45 ng/mL; in [8] it was 0.12 ng/mL; in assay [9], 14.2 ng/mL; in assay [10], 0.29 ng/mL.
